One data set has as its system P388. The data set can be described thus: Cytotoxic activity against murine P388 leukemia cells. The class given is functional, cell-based. The conditions noted are these: Mus musculus.
Data set [1] is described as follows: Solubility at pH 7.2. Format: physicochemical. To be noted: buffer. Put shortly:
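Water solubility measured in pH 7.2 phosphate buffer, reported in mg/mL.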

For data set [2], the system named is Mus musculus. The data set can be described thus: Ratio of median survival time of treated mice (T) to that of median survival time of controls (C) in mice infected with p388 cells (in vivo) at a dose of 50 mg/kg. The class given is functional. Put shortly:
(§1)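 BDF1 mice implanted ip with 0.1 mL diluted ascites fluid carrying 10⁶ P388 leukemia cells. Dosing ip on days 1 and 5 after implantation. Test compounds were suspended in 0.4% CMC, and reference drugs were dissolved and diluted in distilled water. Seven mice per group. T/C (%) = median survival time of treated group / median survival time of control group × 100.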

For data set [3], the system named is Mus musculus. The data set can be described thus: Ratio of median survival time of treated mice (T) to that of median survival time of controls (C) in mice infected with p388 cells (in vivo) at a dose of 3.13 mg/kg. The class given is functional. Put shortly:
as §1

The test system of data set [4] is Mus musculus. The data set can be described thus: Ratio of median survival time of treated mice (T) to that of median survival time of controls (C) in mice infected with p388 cells (in vivo) at a dose of 12.5 mg/kg. The class given is functional. Put shortly:
as §1

In data set [5] the test system is Mus musculus. The data set can be described thus: Ratio of median survival time of treated mice (T) to that of median survival time of controls (C) in mice infected with p388 cells (in vivo) at a dose of 0.78 mg/kg. Format: functional. Put shortly:
as §1

Data set [6] relates to Mus musculus. The data set can be described thus: Ratio of median survival time of treated mice (T) to that of median survival time of controls (C) in mice infected with p388 cells (in vivo) at a dose of 25 mg/kg. The class given is functional. In short, it runs like this:
as §1

Data set [7] has as its system Mus musculus. The data set can be described thus: Ratio of median survival time of treated mice (T) to that of median survival time of controls (C) in mice infected with p388 cells (in vivo) at a dose of 6.25 mg/kg. Format: functional. Put shortly: as §1
The test system of data set [8] is Mus musculus. The data set can be described thus: Ratio of median survival time of treated mice (T) to that of median survival time of controls (C) in mice infected with p388 cells (in vivo) at a dose of 1.56 mg/kg. Format: functional. Put shortly:
as §1

A word on the IC50: it is the concentration needed to halve the response being measured. Lower therefore signals higher potency. One may read the solubility as how much of the substance goes into solution per volume. For orientation: T/C means the ratio of treated to control.

In brackets after ≈: the same amount, converted by molar mass.

Take `Cl.O=C(O)c1cn(-c2nccs2)c2nc(N3CCOCC3)ccc2c1=O`: the concentration for half-maximal inhibition (IC50) with P388 was determined as 0.12 µg/mL.

As for `CN[C@H]1CN(c2ccc3c(=O)c(C(=O)O)cn(-c4nccs4)c3n2)C[C@@H]1SC.Cl`, inhibition in the data set with P388 was half-maximal at 0.02 µg/mL (IC50).

In the case of `Cl.NC1CCN(c2nc3c(cc2Cl)c(=O)c(C(=O)O)cn3-c2nccs2)C1` (stereo unspecified), the half-maximal inhibitory concentration (IC50) with P388 is 0.227 µg/mL.

As for `COc1ccccc1N1CCN(c2ccc3c(=O)c(C(=O)O)cn(-c4nccs4)c3n2)CC1.Cl`, the IC50 in the data set with P388 was more than 1 µg/mL.

In the data set with P388, `Cl.O=C(O)c1cn(-c2nccs2)c2nc(N3CCCC3)ccc2c1=O` returned a 50% inhibitory concentration (IC50) of 0.066 µg/mL.

`Cl.NC1CCN(c2ccc3c(=O)c(C(=O)O)cn(-c4nccs4)c3n2)C1` (stereo unspecified): in data set [1], the solubility was found to be 6.9 µg/mL. Further, the T/C in the data set with Mus musculus [2] was determined as 125%; with Mus musculus [3], 188%; in the data set with Mus musculus [4], 275%. The compound also had an IC50 in the data set with P388 of 0.01 µg/mL.

Compound `Cl.O=C(O)c1cn(-c2nccs2)c2nc(N3CCNCC3)ccc2c1=O` gave an IC50 with P388 of 0.057 µg/mL.

Regarding `CNC1(C)CCN(c2ccc3c(=O)c(C(=O)O)cn(-c4nccs4)c3n2)C1.Cl` (stereo unspecified), in data set [1], the concentration in solution (solubility) was 7.2 µg/mL. Besides, the results for the T/C in the data set with Mus musculus [2], in the data set on Mus musculus [3] and in the data set on Mus musculus [4] were 113%, 163% and 225%, respectively. In addition, the IC50 in the data set on P388 came out at 0.018 µg/mL.

On to `CNC1CCCN(c2ccc3c(=O)c(C(=O)O)cn(-c4nccs4)c3n2)C1.Cl` (stereo unspecified), for which the 50% inhibitory concentration (IC50) with P388 came out at 0.52 µg/mL.

`CN[C@H]1CN(c2ccc3c(=O)c(C(=O)O)cn(-c4nccs4)c3n2)C[C@H]1OC.Cl`: the IC50 in the data set on P388 turned out to be 0.02 µg/mL.

`C=Cc1ccc2c(=O)c(C(=O)O)cn(-c3nccs3)c2n1` registered an IC50 in the data set on P388 of more than 1 µg/mL.

`Cl.Nc1cc(N2CCC(N)C2)nc2c1c(=O)c(C(=O)O)cn2-c1nccs1` (stereo unspecified) registered a half-inhibitory concentration (IC50) with P388 of 0.0081 µg/mL.

For the compound `Cl.N[C@H]1CN(c2ccc3c(=O)c(C(=O)O)cn(-c4nccs4)c3n2)C[C@@H]1CCl`, 0.024 µg/mL corresponded to half-maximal inhibition in the data set on P388 (IC50).

For the compound `CNC1CN(c2ccc3c(=O)c(C(=O)O)cn(-c4nccs4)c3n2)C1.Cl`, in the data set with P388, the IC50 was 0.024 µg/mL.

`C[C@H]1CN(c2ccc3c(=O)c(C(=O)O)cn(-c4nccs4)c3n2)C[C@]1(C)N.Cl` had a half-inhibitory concentration (IC50) in the data set with P388 of 0.02 µg/mL.

In the data set on P388, `Cl.NC1CCN(c2nc3c(cc2O)c(=O)c(C(=O)O)cn3-c2nccs2)C1` (stereo unspecified) displayed a concentration for half-maximal inhibition (IC50) of 4.31 µg/mL.

Turning to `Cc1cc(-c2ccc3c(=O)c(C(=O)O)cn(-c4nccs4)c3n2)cc(C)n1`, the IC50 with P388 came out at 7.37 µg/mL (≈ 19.5 µM).

Compound `C[C@@H]1CN(c2ccc3c(=O)c(C(=O)O)cn(-c4nccs4)c3n2)C[C@H](C)N1.Cl` registered an IC50 with P388 of 0.081 µg/mL.

In the data set with P388, `O=C(O)c1cn(-c2nccs2)c2nc(-c3ccccc3)ccc2c1=O` displayed an IC50 of 6.33 µg/mL (≈ 18.1 µM).

`Cl.O=C(O)c1cn(-c2nccs2)c2nc(N3C[C@@H]4CCCN[C@@H]4C3)ccc2c1=O` yielded a concentration for half-maximal inhibition (IC50) with P388 of 0.017 µg/mL.

In the case of `O=C(O)c1cn(-c2nccs2)c2nc(-c3cc[nH]n3)ccc2c1=O`, in the data set with P388, the 50% inhibitory concentration (IC50) is 4.34 µg/mL (≈ 12.8 µM).

In the data set on P388, `Cl.NC1CCN(c2cc(C(F)(F)F)c3c(=O)c(C(=O)O)cn(-c4nccs4)c3n2)C1` (stereo unspecified) gave an IC50 of 0.098 µg/mL.

With `Cl.Nc1cc2c(=O)c(C(=O)O)cn(-c3nccs3)c2nc1N1CCC(N)C1` (stereo unspecified), in the data set with P388, the midpoint of inhibition, the IC50, lay at 1.01 µg/mL.

Compound `CO[C@H]1CN(c2ccc3c(=O)c(C(=O)O)cn(-c4nccs4)c3n2)C[C@@H]1N.Cl` yielded a solubility in data set [1] of 47 µg/mL. Also, the T/C in the data set on Mus musculus [2] was determined as 338%; in the data set on Mus musculus [3], 163%; with Mus musculus [4], 238%. The compound further had a 50% inhibitory concentration (IC50) in the data set with P388 of 0.018 µg/mL.

For `CN[C@@H]1CN(c2ccc3c(=O)c(C(=O)O)cn(-c4nccs4)c3n2)[C@H]1C.Cl`, in the data set with P388, it took 0.041 µg/mL to reach half-maximal inhibition (IC50).

In turn, `Cl.NC1CCN(c2nc3c(cc2[N+](=O)[O-])c(=O)c(C(=O)O)cn3-c2nccs2)C1` (stereo unspecified) registered an IC50 with P388 of 2.29 µg/mL.

With `CN[C@H]1CN(c2ccc3c(=O)c(C(=O)O)cn(-c4nccs4)c3n2)C[C@@H]1OC.Cl` [listing 1 of 2 here], the T/C in the data set with Mus musculus [5] is 150%; with Mus musculus [6], 300%; in the data set with Mus musculus [2] it was more than 375%; in the data set on Mus musculus [3], 200%; with Mus musculus [4], 250%; in the data set on Mus musculus [7], 225%. Besides, in data set [1], the solubility came to 20100 µg/mL. For the same compound, in the data set on P388, inhibition was half-maximal at 0.01 µg/mL (IC50).

As to `CN[C@H]1CN(c2ccc3c(=O)c(C(=O)O)cn(-c4nccs4)c3n2)C[C@@H]1C.Cl`, in data set [1], the concentration in solution (solubility) was 6.2 µg/mL. For the same compound, the T/C is reported as 75% with Mus musculus [2], 188% in the data set on Mus musculus [3] and 288% in the data set on Mus musculus [4]. Besides, 0.012 µg/mL corresponded to half-maximal inhibition in the data set with P388 (IC50).

`CCN[C@H]1CN(c2ccc3c(=O)c(C(=O)O)cn(-c4nccs4)c3n2)C[C@@H]1OC.Cl` displayed an IC50 in the data set on P388 of 0.025 µg/mL.

`Cl.O=C(O)c1cn(-c2nccs2)c2nc(N3CCc4ccccc4C3)ccc2c1=O` returned an IC50 in the data set on P388 of more than 10 µg/mL.

`CC1CC(N)CN1c1ccc2c(=O)c(C(=O)O)cn(-c3nccs3)c2n1.Cl` (stereo unspecified) displayed an IC50 with P388 of 0.11 µg/mL.

`C[C@H]1CN(c2ccc3c(=O)c(C(=O)O)cn(-c4nccs4)c3n2)C[C@@H]1N.Cl`: the solubility in [1] came to 17 µg/mL. In addition, the T/C in the data set with Mus musculus [2] was 288%; with Mus musculus [3], 175%; with Mus musculus [4], 200%. In addition, the concentration for half-maximal inhibition (IC50) in the data set on P388 was 0.0096 µg/mL.

`CNC1CCN(c2ccc3c(=O)c(C(=O)O)cn(-c4nccs4)c3n2)C1.Cl` (stereo unspecified): the solubility in data set [1] turned out to be 8 µg/mL. The values for the T/C with Mus musculus [2], in the data set on Mus musculus [3] and in the data set on Mus musculus [4] were more than 375%, 200% and 300%, respectively. Moreover, the half-maximal inhibitory concentration (IC50) in the data set with P388 worked out at 0.01 µg/mL.

Take `COc1cccc2c1C(=O)c1c(O)c3c(c(O)c1C2=O)C[C@@](O)(C(=O)CO)C[C@@H]3O[C@H]1C[C@H](N)[C@H](O)[C@H](C)O1` [DOXORUBICIN]: the T/C in the data set with Mus musculus [5] stood at 173%; in the data set with Mus musculus [3] it was 235%; in the data set with Mus musculus [8], 228%; in the data set on Mus musculus [7] it was 293%.

On to CISPLATIN, for which the T/C came to 154% in the data set on Mus musculus [5], 239% in the data set on Mus musculus [3], 186% in the data set with Mus musculus [8] and 290% in the data set with Mus musculus [7].

On to `C[C@H]1[C@H](N)CCN1c1ccc2c(=O)c(C(=O)O)cn(-c3nccs3)c2n1.Cl`, for which the IC50 in the data set on P388 came out at 0.094 µg/mL.

For `CN[C@@H]1CN(c2ccc3c(=O)c(C(=O)O)cn(-c4nccs4)c3n2)C[C@H]1OC.Cl`, the T/C in the data set with Mus musculus [5] was determined as 125%; with Mus musculus [6] it was 300%; with Mus musculus [3], 163%; in the data set with Mus musculus [8], 125%; in the data set on Mus musculus [4], 238%; with Mus musculus [7], 188%. For the same compound, the concentration in solution in data set [1] (solubility) came to 19800 µg/mL. This compound returned an IC50 in the data set on P388 of 0.021 µg/mL.

`Cl.NC1CCN(c2cc(Cl)c3c(=O)c(C(=O)O)cn(-c4nccs4)c3n2)C1` (stereo unspecified) yielded an IC50 in the data set with P388 of 0.049 µg/mL.

For the compound `CN[C@H]1CN(c2ccc3c(=O)c(C(=O)O)cn(-c4nccs4)c3n2)C[C@@H]1OC.Cl` [listing 2 of 2 here], the T/C in the data set with Mus musculus [5] is on record as 150%; with Mus musculus [6], more than 375%; with Mus musculus [3], 225%; in the data set with Mus musculus [8] it was 188%; in the data set with Mus musculus [4], more than 375%; in the data set with Mus musculus [7], 275%. The solubility in data set [1] amounted to 23700 µg/mL. Besides, inhibition in the data set with P388 was half-maximal at 0.0075 µg/mL (IC50).

Take `C#Cc1ccc2c(=O)c(C(=O)O)cn(-c3nccs3)c2n1`: half-maximal inhibition in the data set on P388 (IC50) required 2.3 µg/mL (≈ 7.74 µM).

In data set [1], `CC1(N)CCN(c2ccc3c(=O)c(C(=O)O)cn(-c4nccs4)c3n2)C1.Cl` (stereo unspecified) gave a solubility of 3.8 µg/mL. The T/C in the data set with Mus musculus [2] turned out to be 138%; with Mus musculus [3], 150%; in the data set on Mus musculus [4], 213%. Moreover, in the data set on P388, the midpoint of inhibition, the IC50, lay at 0.019 µg/mL.

The values above are taken from ChEMBL document CHEMBL1149148, “Synthesis and structure-activity relationships of novel 7-substituted 1,4-dihydro-4-oxo-1-(2-thiazolyl)-1,8-naphthyridine-3-carboxylic acids as antitumor agents. Part 2” (J Med Chem, 2004).
